# Measurements published in ChEMBL document CHEMBL4811246, “New organoselenides (NSAIDs-Se derivatives) as potential anticancer agents: Synthesis, biological evaluation and in silico calculations” (Eur J Med Chem, 2021).
# Active and inactive are the calls of the source. The rule behind the calls is not given here.
# Test system: Caco-2
# Assay: Cytotoxicity against human Caco2 cells assessed as reduction in cell viability measured upto 72 hrs by MTT assay
# Type: functional, cell-based
# Details: Caco-2, 72 h
# How it was run: (§1)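 ATCC cells grown in RPMI 1640 with 10% FBS and penicillin/streptomycin at 37 °C, 5% CO2. Cells seeded at 1×10^4 per well and allowed 24 h to attach, then exposed to graded compound concentrations for 24, 48 and 72 h, DMSO kept below 1.25%. MTT added 3 h before the end, formazan dissolved in DMSO, OD read at 570 nm. IC50 from viability, three repetitions, mean ± SD.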
row,Compound,IC50 [µM]
1,COc1ccc2c(c1)c(CC(=O)OCCC[Se]C(F)(F)F)c(C)n2C(=O)c1ccc(Cl)cc1,10.5
2,CC(C)Cc1ccc(C(C)C(=O)O)cc1 (stereo not given) [IBUPROFEN],> 50
3,CC1=C(CC(=O)OCCC[Se]C#N)c2cc(F)ccc2/C1=C\c1ccc([S+](C)[O-])cc1 (stereo not given),28.6
4,O=c1[nH]cc(F)c(=O)[nH]1 [FLUOROURACIL],7.8
5,CCc1cccc2c3c([nH]c12)C(CC)(CC(=O)OCCC[Se]C#N)OCC3 (stereo not given),11.5
6,COc1ccc2c(c1)c(CC(=O)OCCC[Se]C#N)c(C)n2C(=O)c1ccc(Cl)cc1,32.4
7,COc1ccc2cc([C@H](C)C(=O)O)ccc2c1 [NAPROXEN],> 50
8,CC(C(=O)OCCC[Se]C#N)c1cccc(C(=O)c2ccccc2)c1 (stereo not given),19.7
9,CC(=O)Oc1ccccc1C(=O)OCCC[Se]C#N,14.5
10,Cc1cccc(Nc2ccccc2C(=O)OCCC[Se]C(F)(F)F)c1C,13.3
11,COc1ccc2cc(C(C)C(=O)OCCC[Se]C#N)ccc2c1 (stereo not given),21.5

# Test system: not listed separately
# Assay: Antioxidant activity assessed as DPPH radical scavenging activity incubated for 30 mins under dark condition relative to control
# Type: functional
# Design: concentration or dose not given beside the values
# Details: not given
# How it was run: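 DPPH radical scavenging: test samples at a range of concentrations mixed with DPPH solution and held 30 min in the dark, then absorbance read at 517 nm. Ascorbic acid and ebselen served as positive controls and DMSO as negative control. % activity = [(control A − sample A)/control A] × 100. Mean ± SD of three independent experiments.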
row,Compound,inhibition [%]
1,O=C1O[C@H]([C@@H](O)CO)C(O)=C1O,96.4
2,COc1ccc2c(c1)c(CC(=O)OCCC[Se]C(F)(F)F)c(C)n2C(=O)c1ccc(Cl)cc1,36.6
3,CC1=C(CC(=O)OCCC[Se]C#N)c2cc(F)ccc2/C1=C\c1ccc([S+](C)[O-])cc1 (stereo not given),45.7
4,CCc1cccc2c3c([nH]c12)C(CC)(CC(=O)OCCC[Se]C#N)OCC3 (stereo not given),30.4
5,COc1ccc2c(c1)c(CC(=O)OCCC[Se]C#N)c(C)n2C(=O)c1ccc(Cl)cc1,44.3
6,CC(C(=O)OCCC[Se]C#N)c1cccc(C(=O)c2ccccc2)c1 (stereo not given),57.1
7,CC(=O)Oc1ccccc1C(=O)OCCC[Se]C#N,27.3
8,Cc1cccc(Nc2ccccc2C(=O)OCCC[Se]C(F)(F)F)c1C,23.3
9,COc1ccc2cc(C(C)C(=O)OCCC[Se]C#N)ccc2c1 (stereo not given),24.6

# Test system: not listed separately
# Assay: Antioxidant activity assessed as bleomycin-Fe2+-induced DNA degradation by measuring absorbance at 0.1 mg/ml after 1 hr
# Type: functional
# Design: unit not given here
# Details: not given
# How it was run: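 Stopped with EDTA, then TBA (1% w/v) and HCl (25% v/v) added and heated 80 °C for 30 min. After cooling on ice, DNA damage read as absorbance increase at 532 nm. L-ascorbic acid positive control.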
row,Compound,Activity
1,O=C1O[C@H]([C@@H](O)CO)C(O)=C1O,297
2,COc1ccc2c(c1)c(CC(=O)OCCC[Se]C(F)(F)F)c(C)n2C(=O)c1ccc(Cl)cc1,62.6
3,CC1=C(CC(=O)OCCC[Se]C#N)c2cc(F)ccc2/C1=C\c1ccc([S+](C)[O-])cc1 (stereo not given),91.3
4,CCc1cccc2c3c([nH]c12)C(CC)(CC(=O)OCCC[Se]C#N)OCC3 (stereo not given),69.4
5,COc1ccc2c(c1)c(CC(=O)OCCC[Se]C#N)c(C)n2C(=O)c1ccc(Cl)cc1,72.4
6,CC(C(=O)OCCC[Se]C#N)c1cccc(C(=O)c2ccccc2)c1 (stereo not given),67.6
7,CC(=O)Oc1ccccc1C(=O)OCCC[Se]C#N,78.3
8,Cc1cccc(Nc2ccccc2C(=O)OCCC[Se]C(F)(F)F)c1C,77.6
9,COc1ccc2cc(C(C)C(=O)OCCC[Se]C#N)ccc2c1 (stereo not given),81.6

# Test system: BGC-823
# Assay: Cytotoxicity against human BGC-823 cells assessed as reduction in cell viability measured upto 72 hrs by MTT assay
# Type: functional, cell-based
# Details: BGC-823, 72 h
# How it was run: as §1
row,Compound,IC50 [µM]
1,COc1ccc2c(c1)c(CC(=O)OCCC[Se]C(F)(F)F)c(C)n2C(=O)c1ccc(Cl)cc1,7.3
2,CC(C)Cc1ccc(C(C)C(=O)O)cc1 (stereo not given) [IBUPROFEN],> 50
3,CC1=C(CC(=O)OCCC[Se]C#N)c2cc(F)ccc2/C1=C\c1ccc([S+](C)[O-])cc1 (stereo not given),17.5
4,O=c1[nH]cc(F)c(=O)[nH]1 [FLUOROURACIL],15.4
5,CCc1cccc2c3c([nH]c12)C(CC)(CC(=O)OCCC[Se]C#N)OCC3 (stereo not given),21.4
6,COc1ccc2c(c1)c(CC(=O)OCCC[Se]C#N)c(C)n2C(=O)c1ccc(Cl)cc1,35.5
7,COc1ccc2cc([C@H](C)C(=O)O)ccc2c1 [NAPROXEN],> 50
8,CC(C(=O)OCCC[Se]C#N)c1cccc(C(=O)c2ccccc2)c1 (stereo not given),12.6
9,CC(=O)Oc1ccccc1C(=O)OCCC[Se]C#N,17.3
10,Cc1cccc(Nc2ccccc2C(=O)OCCC[Se]C(F)(F)F)c1C,19.6
11,COc1ccc2cc(C(C)C(=O)OCCC[Se]C#N)ccc2c1 (stereo not given),17.3

# Test system: not listed separately
# Assay: Antioxidant activity assessed as GPx-like activity by measuring oxidation of NADPH to NADP+ by NADPH-reductase coupled assay
# Type: functional
# Details: not given
# How it was run: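 NADPH/glutathione reductase coupled GPx-like assay: 50 mM phosphate buffer with 0.1% Triton X-100, NADPH reagent containing GSH, glutathione reductase and NADPH, and compound (0.01 ml of 41 mM). Reaction started with H2O2 (0.8 mM), and A340 decrease followed over 3 min to give ΔA/min. Values background-corrected for the H2O2 plus GSH reaction. Ebselen positive control.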
row,Compound,Activity
1,CC1=C(CC(=O)OCCC[Se]C#N)c2cc(F)ccc2/C1=C\c1ccc([S+](C)[O-])cc1 (stereo not given),Active
2,CC(C(=O)OCCC[Se]C#N)c1cccc(C(=O)c2ccccc2)c1 (stereo not given),Active

# Test system: MCF7
# Assay: Cytotoxicity against human MCF7 cells assessed as reduction in cell viability measured upto 72 hrs by MTT assay
# Type: functional, cell-based
# Details: MCF7, 72 h
# How it was run: as §1
row,Compound,IC50 [µM]
1,COc1ccc2c(c1)c(CC(=O)OCCC[Se]C(F)(F)F)c(C)n2C(=O)c1ccc(Cl)cc1,9.3
2,CC(C)Cc1ccc(C(C)C(=O)O)cc1 (stereo not given) [IBUPROFEN],> 50
3,CC1=C(CC(=O)OCCC[Se]C#N)c2cc(F)ccc2/C1=C\c1ccc([S+](C)[O-])cc1 (stereo not given),31.3
4,CCc1cccc2c3c([nH]c12)C(CC)(CC(=O)OCCC[Se]C#N)OCC3 (stereo not given),14.4
5,COc1ccc2c(c1)c(CC(=O)OCCC[Se]C#N)c(C)n2C(=O)c1ccc(Cl)cc1,29.3
6,COc1ccc2cc([C@H](C)C(=O)O)ccc2c1 [NAPROXEN],> 50
7,CC(C(=O)OCCC[Se]C#N)c1cccc(C(=O)c2ccccc2)c1 (stereo not given),8.3
8,CC(=O)Oc1ccccc1C(=O)OCCC[Se]C#N,8.9
9,Cc1cccc(Nc2ccccc2C(=O)OCCC[Se]C(F)(F)F)c1C,8.5
10,COc1ccc2cc(C(C)C(=O)OCCC[Se]C#N)ccc2c1 (stereo not given),32.8

# Test system: PC-3
# Assay: Cytotoxicity against human PC-3 cells assessed as reduction in cell viability measured upto 72 hrs by MTT assay
# Type: functional, cell-based
# Details: PC-3, 72 h
# How it was run: as §1
row,Compound,IC50 [µM]
1,COc1ccc2c(c1)c(CC(=O)OCCC[Se]C(F)(F)F)c(C)n2C(=O)c1ccc(Cl)cc1,7.8
2,CC(C)Cc1ccc(C(C)C(=O)O)cc1 (stereo not given) [IBUPROFEN],> 50
3,CC1=C(CC(=O)OCCC[Se]C#N)c2cc(F)ccc2/C1=C\c1ccc([S+](C)[O-])cc1 (stereo not given),22.3
4,O=c1[nH]cc(F)c(=O)[nH]1 [FLUOROURACIL],9.5
5,CCc1cccc2c3c([nH]c12)C(CC)(CC(=O)OCCC[Se]C#N)OCC3 (stereo not given),31.4
6,COc1ccc2c(c1)c(CC(=O)OCCC[Se]C#N)c(C)n2C(=O)c1ccc(Cl)cc1,21.8
7,COc1ccc2cc([C@H](C)C(=O)O)ccc2c1 [NAPROXEN],> 50
8,CC(C(=O)OCCC[Se]C#N)c1cccc(C(=O)c2ccccc2)c1 (stereo not given),12.6
9,CC(=O)Oc1ccccc1C(=O)OCCC[Se]C#N,11.2
10,Cc1cccc(Nc2ccccc2C(=O)OCCC[Se]C(F)(F)F)c1C,24.5
11,COc1ccc2cc(C(C)C(=O)OCCC[Se]C#N)ccc2c1 (stereo not given),22

# Test system: not listed separately
# Assay: Antioxidant activity assessed as DPPH radical scavenging activity incubated for 30 mins under dark condition relative to vitamin C
# Type: functional
# Details: not given
row,Compound,fold change (FC)
1,O=C1O[C@H]([C@@H](O)CO)C(O)=C1O,1
2,COc1ccc2c(c1)c(CC(=O)OCCC[Se]C(F)(F)F)c(C)n2C(=O)c1ccc(Cl)cc1,0.4
3,CC1=C(CC(=O)OCCC[Se]C#N)c2cc(F)ccc2/C1=C\c1ccc([S+](C)[O-])cc1 (stereo not given),0.5
4,CCc1cccc2c3c([nH]c12)C(CC)(CC(=O)OCCC[Se]C#N)OCC3 (stereo not given),0.3
5,COc1ccc2c(c1)c(CC(=O)OCCC[Se]C#N)c(C)n2C(=O)c1ccc(Cl)cc1,0.4
6,CC(=O)Oc1ccccc1C(=O)OCCC[Se]C#N,0.3
7,Cc1cccc(Nc2ccccc2C(=O)OCCC[Se]C(F)(F)F)c1C,0.3
